Test results from ChEMBL document CHEMBL4038284, “Synthesis of novel quinoline-based 4,5-dihydro-1H-pyrazoles as potential anticancer, antifungal, antibacterial and antiprotozoal agents” (Eur J Med Chem, 2017).
Values after ≈ are worked out from the molar mass of the structure shown.

Columns and labels:
Cryptococcus neoformans [1] = assay: Growth inhibition of Cryptococcus neoformans ATCC 32264 at 7.8 ug/ml incubated for 48 hrs under dark condition by broth microdilution method relative to control; format: functional; settings: ATCC 32264, 48 h, read-out: GI
Summary of the method: (§1)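 CLSI M27-A3 broth microdilution in RPMI-1640, DMSO ≤1%. Inoculum 1-5 × 10^3 CFU/mL. Incubated 48 h at 30 °C, dark. % inhibition = 100 − (OD405 test − sterility control)/(OD405 growth control − sterility control), with growth and sterility control wells. Triplicate.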

Escherichia coli = assay: Antibacterial activity against Escherichia coli ATCC 25922 after 24 hrs by resazurin dye based microdilution assay; format: functional; settings: ATCC 25922, 24 h
Summary of the method: (§2)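 MIC taken as the lowest concentration giving visible inhibition and/or by resazurin (1 mg/mL). Gentamicin was the control. Run in duplicate, repeated at least three times.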

Candida albicans [2] = assay: Antifungal activity against Candida albicans ATCC 10231 incubated for 48 hrs under dark condition by broth microdilution method; format: functional; settings: ATCC 10231, 48 h
Summary of the method: (§3)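 CLSI M27-A3 broth microdilution in RPMI-1640, DMSO ≤1%, compounds at 250-0.98 µg/mL final. Inoculum 1-5 × 10^3 CFU/mL. Incubated 48 h at 30 °C in a moist dark chamber, read at OD405. MIC80 and MIC50 taken from % inhibition dose-response curves (mean ± SEM, triplicate). Amphotericin B was the positive control.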

Staphylococcus aureus [3] = assay: Antibacterial activity against methicillin-sensitive Staphylococcus aureus ATCC 25923 after 24 hrs by resazurin dye based microdilution assay; format: functional; settings: ATCC 25923, 24 h; summary of the method: as §2
Candida albicans [4] = assay: Growth inhibition of Candida albicans ATCC 10231 at 3.4 ug/ml incubated for 48 hrs under dark condition by broth microdilution method relative to control; format: functional; settings: ATCC 10231, 48 h, read-out: GI
Cryptococcus neoformans [5] = assay: Growth inhibition of Cryptococcus neoformans ATCC 32264 at 31.25 ug/ml incubated for 48 hrs under dark condition by broth microdilution method relative to control; format: functional; settings: ATCC 32264, 48 h, read-out: GI; summary of the method: as §1
Staphylococcus aureus [6] = assay: Antibacterial activity against vancomycin-intermediate Staphylococcus aureus after 24 hrs by resazurin dye based microdilution assay; format: functional; summary of the method: as §2
Candida albicans [7] = assay: Growth inhibition of Candida albicans ATCC 10231 at 125 ug/ml incubated for 48 hrs under dark condition by broth microdilution method relative to control; format: functional; settings: ATCC 10231, 48 h, read-out: GI; summary of the method: as §1
Cryptococcus neoformans [8] = assay: Growth inhibition of Cryptococcus neoformans ATCC 32264 at 125 ug/ml incubated for 48 hrs under dark condition by broth microdilution method relative to control; format: functional; settings: ATCC 32264, 48 h, read-out: GI; summary of the method: as §1
Cryptococcus neoformans [9] = assay: Antifungal activity against Cryptococcus neoformans ATCC 32264 incubated for 48 hrs under dark condition by broth microdilution method; format: functional; settings: ATCC 32264, 48 h; summary of the method: as §3
Neisseria gonorrhoeae = assay: Antibacterial activity against beta lactamase positive Neisseria gonorrhoeae ATCC 31426 by oxidase test; format: functional
Summary of the method: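 Agar dilution MIC on GC agar with 1% isovitalex containing increasing compound concentrations. Plates inoculated with about 1×10^4 CFU (5 µL). MIC is the lowest concentration that inhibited growth, with growth confirmed by oxidase test. Run in duplicate, repeated at least three times.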

Candida albicans [10] = assay: Growth inhibition of Candida albicans ATCC 10231 at 62.5 ug/ml incubated for 48 hrs under dark condition by broth microdilution method relative to control; format: functional; settings: ATCC 10231, 48 h, read-out: GI; summary of the method: as §1
Klebsiella pneumoniae [11] = assay: Antibacterial activity against carbapenemase positive Klebsiella pneumoniae BAA 1705 after 24 hrs by resazurin dye based microdilution assay; format: functional; settings: BAA 1705, 24 h; summary of the method: as §2
Trypanosoma cruzi = assay: Antitrypanosomal activity against Trypanosoma cruzi Tulahuen intracellular amastigote harboring LacZ infected in human U937 cells after 72 hrs by CPRG/Nonidet reagent based spectrophotometric method; format: functional, cell-based; settings: U-937, 72 h
Summary of the method: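 U-937 cells at 2.5 × 10^5 cells/mL in RPMI-1640 with 10% serum and 0.1 µg/mL PMA were infected with β-galactosidase-transfected Tulahuen epimastigotes at 5 parasites per cell. Infected cells were exposed to 50, 12.5, 3.125 and 0.78 µg/mL for 72 h. CPRG (100 uM) and 0.1% Nonidet P-40 were added for 3 h, read at 570 nm. EC50 by Probit. Triplicate, at least two experiments; benznidazole as reference.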

Plasmodium falciparum = assay: Antiplasmodial activity against chloroquine-sensitive Plasmodium falciparum 3D7 assessed as reduction in parasitic LDH activity after 48 hrs by Malstat reagent based […] method; format: functional; settings: 3D7, 48 h
Summary of the method: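 Unsynchronized P. falciparum 3D7 at 0.5% parasitemia and 1% hematocrit in RPMI with 3% Albumax II. Exposed to 100, 25, 6.25 and 1.56 µg/mL for 48 h at 37 °C under 90% N2/5% CO2/5% O2. After three freeze-thaw cycles, LDH measured with Malstat and NBT/PES, 1 h in the dark, read at 650 nm. IC50 by Probit; triplicate, ≥2 experiments.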

Pseudomonas aeruginosa = assay: Antibacterial activity against Pseudomonas aeruginosa ATCC 27853 after 24 hrs by resazurin dye based microdilution assay; format: functional; settings: ATCC 27853, 24 h; summary of the method: as §2
Cryptococcus neoformans [12] = assay: Growth inhibition of Cryptococcus neoformans ATCC 32264 at 15.62 ug/ml incubated for 48 hrs under dark condition by broth microdilution method relative to control; format: functional; settings: ATCC 32264, 48 h, read-out: GI; summary of the method: as §1
Cryptococcus neoformans [13] = assay: Growth inhibition of Cryptococcus neoformans ATCC 32264 at 3.4 ug/ml incubated for 48 hrs under dark condition by broth microdilution method relative to control; format: functional; settings: ATCC 32264, 48 h, read-out: GI
Staphylococcus aureus [14] = assay: Antibacterial activity against methicillin-resistant Staphylococcus aureus ATCC 43300 after 24 hrs by resazurin dye based microdilution assay; format: functional; settings: ATCC 43300, 24 h
Summary of the method: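 Broth microdilution in Mueller Hinton broth, inoculum 5 × 10^5 – 8 × 10^5. Compound stocks diluted in MHB with 5% DMSO and 0.1% Tween 80. Incubation 24 h at 35-37 °C. MIC is the lowest concentration with visible growth inhibition and/or by resazurin (1 mg/mL) read-out. Gentamicin as control. Run in duplicate, replicated at least three times.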

Candida albicans [15] = assay: Growth inhibition of Candida albicans ATCC 10231 at 31.25 ug/ml incubated for 48 hrs under dark condition by broth microdilution method relative to control; format: functional; settings: ATCC 10231, 48 h, read-out: GI; summary of the method: as §1
Candida albicans [16] = assay: Growth inhibition of Candida albicans ATCC 10231 at 250 ug/ml incubated for 48 hrs under dark condition by broth microdilution method relative to control; format: functional; settings: ATCC 10231, 48 h, read-out: GI; summary of the method: as §1
Klebsiella pneumoniae [17] = assay: Antibacterial activity against ESBL positive Klebsiella pneumoniae ATCC 700603 after 24 hrs by resazurin dye based microdilution assay; format: functional; settings: Klebsiella pneumoniae, 700603, 24 h; summary of the method: as §2
Candida albicans [18] = assay: Growth inhibition of Candida albicans ATCC 10231 at 15.62 ug/ml incubated for 48 hrs under dark condition by broth microdilution method relative to control; format: functional; settings: ATCC 10231, 48 h, read-out: GI; summary of the method: as §1
Cryptococcus neoformans [19] = assay: Growth inhibition of Cryptococcus neoformans ATCC 32264 at 62.5 ug/ml incubated for 48 hrs under dark condition by broth microdilution method relative to control; format: functional; settings: ATCC 32264, 48 h, read-out: GI; summary of the method: as §1
Candida albicans [20] = assay: Growth inhibition of Candida albicans ATCC 10231 at 7.8 ug/ml incubated for 48 hrs under dark condition by broth microdilution method relative to control; format: functional; settings: ATCC 10231, 48 h, read-out: GI; summary of the method: as §1
Cryptococcus neoformans [21] = assay: Growth inhibition of Cryptococcus neoformans ATCC 32264 at 250 ug/ml incubated for 48 hrs under dark condition by broth microdilution method relative to control; format: functional; settings: ATCC 32264, 48 h, read-out: GI; summary of the method: as §1
U-937 = assay: Cytotoxicity against human U937 cells after 72 hrs by MTT assay; format: cell-based; settings: u-937, 72 h
Summary of the method: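 Exponentially growing U-937 at 1 × 10^5 cells/mL in RPMI-1640 with 10% FBS were exposed to 200, 50, 12.5 and 3.125 µg/mL for 72 h at 37 °C, 5% CO2. MTT for 3 h, stopped with isopropanol/SDS, formazan read at 570 nm, blank-corrected. LC50 by Probit from % viability against untreated cells. Triplicate, at least two independent experiments.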

Leishmania panamensis = assay: Antileshmanial activity against EpiR/GFP fused Leishmania panamensis MHOM/CO/87/UA140 intracellular amastigotes infected in human […] cells after 72 hrs by flow cytometric method; format: functional, cell-based; settings: MHOM/CO/87/UA140, 72 h
Summary of the method: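 PMA-treated U-937 cells (3 × 10^5 cells/mL) infected with stationary-phase GFP L. panamensis promastigotes (15:1), 3 h at 34 °C, then washed. After 24 h, compounds added at 50, 12.5, 3.125 and 0.78 µg/mL for 72 h at 37 °C. EC50 by Probit; triplicate, two experiments.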

Compound	inhibition of growth at 7.8 µg/mL (Cryptococcus neoformans [1]) [%]	MIC (Escherichia coli) [µg/mL]	MIC50 (Candida albicans [2]) [µg/mL]	MIC80 (Candida albicans [2]) [µg/mL]	MIC (Staphylococcus aureus [3]) [µg/mL]	inhibition of growth at 3.4 µg/mL (Candida albicans [4]) [%]	inhibition of growth at 31.25 µg/mL (Cryptococcus neoformans [5]) [%]	MIC (Staphylococcus aureus [6]) [µg/mL]	inhibition of growth at 125 µg/mL (Candida albicans [7]) [%]	inhibition of growth at 125 µg/mL (Cryptococcus neoformans [8]) [%]	MIC50 (Cryptococcus neoformans [9]) [µg/mL]	MIC80 (Cryptococcus neoformans [9]) [µg/mL]	MIC (Neisseria gonorrhoeae) [µg/mL]	inhibition of growth at 62.5 µg/mL (Candida albicans [10]) [%]	MIC (Klebsiella pneumoniae [11]) [µg/mL]	EC50 (Trypanosoma cruzi) [µg/mL]	EC50 (Plasmodium falciparum) [µg/mL]	MIC (Pseudomonas aeruginosa) [µg/mL]	inhibition of growth at 15.62 µg/mL (Cryptococcus neoformans [12]) [%]	inhibition of growth at 3.4 µg/mL (Cryptococcus neoformans [13]) [%]	other results
Cc1ccc(C2=NN(c3cc(Cl)cc(Cl)c3)C(c3cccc(Nc4ccnc5cc(Cl)ccc45)c3)C2)cc1 (stereo not given)	1.15	> 1000	≥ 250	≥ 250	> 1000	0	6.71	> 1000	3.88	15.3	≥ 250	≥ 250	> 1000	0	> 1000	49.2 (≈ 88.3 µM)	65.2 (≈ 117 µM)	> 1000	1.85	0	MIC (Staphylococcus aureus [14]): > 1000 µg/mL; inhibition of growth at 31.25 µg/mL (Candida albicans [15]): 0%; inhibition of growth at 250 µg/mL (Candida albicans [16]): 17.9%; MIC (Klebsiella pneumoniae [17]): > 1000 µg/mL; inhibition of growth at 15.62 µg/mL (Candida albicans [18]): 0%; inhibition of growth at 62.5 µg/mL (Cryptococcus neoformans [19]): 8.02%; inhibition of growth at 7.8 µg/mL (Candida albicans [20]): 0%; inhibition of growth at 250 µg/mL (Cryptococcus neoformans [21]): 40.9%; LC50 (U-937): > 200 µg/mL; EC50 (Leishmania panamensis): 18.1 µg/mL (≈ 32.5 µM)
O=C(/C=C/c1cccc(Nc2ccnc3cc(Cl)ccc23)c1)c1ccc(Br)cc1	35.1	> 1000	250 (≈ 539 µM)	≥ 250	> 1000	15.8	46.4	> 1000	47.7	70.6	125 (≈ 270 µM)	250 (≈ 539 µM)	> 1000	35.3	> 1000	1.35 (≈ 2.91 µM)	10.3 (≈ 22.3 µM)	> 1000	44.5	34.9	MIC (Staphylococcus aureus [14]): > 1000 µg/mL; inhibition of growth at 31.25 µg/mL (Candida albicans [15]): 28.9%; inhibition of growth at 250 µg/mL (Candida albicans [16]): 58%; MIC (Klebsiella pneumoniae [17]): > 1000 µg/mL; inhibition of growth at 15.62 µg/mL (Candida albicans [18]): 32%; inhibition of growth at 62.5 µg/mL (Cryptococcus neoformans [19]): 47.9%; inhibition of growth at 7.8 µg/mL (Candida albicans [20]): 21.1%; inhibition of growth at 250 µg/mL (Cryptococcus neoformans [21]): 100%; LC50 (U-937): 0.7 µg/mL (≈ 1.51 µM); EC50 (Leishmania panamensis): 0.88 µg/mL (≈ 1.9 µM)
